Test results: ChEMBL document CHEMBL1124690, “Synthesis and antitumor activity of fused tetracyclic quinoline derivatives. 1” (J Med Chem, 1989)
Converted amounts (≈) assume the structure as drawn. One block for each compound: values may come before it. The source made the active and inactive calls. No cut-off for these calls is given here.

Columns and labels:
[1] = Percent fluorescence of the ethidium bromide-DNA complex
How it was run: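 Ethidium displacement: ethidium bromide 3 µM and calf thymus DNA 20 µM in Hepes 2 mM, EDTA 10 µM, NaCl 9.4 mM, pH 7.0; drug 10 µM. Excitation 564 nm filter, emission 595 nm. Fluorescence with drug as % of drug-free control; mean ± SE of three experiments.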

[2] = system: P388; assay: Median survival time per control mice with leukemia P388 at 400 mg/kg dose injected a dose of 400 mg/kg; format: functional, organism-based; details: Mus musculus
How it was run: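 CD2F1 mice (six per group) given 10⁶ P388 cells ip; drug in 0.9% NaCl with a drop of Tween 80, ip on days 1 and 5. Activity as % T/C of median survival time, treated vs control.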

[3] = Inhibition of KB cell growth in vitro; format: functional, cell-based; details: Homo sapiens
How it was run: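 KB clonal cells in Eagle's MEM with 10% calf serum, 37 °C, 5% CO2; seeded 2100 cells/cm², medium changed at 24 h, then graded drug 0.3–100 µg/mL for 48 h, duplicate dishes per concentration. Cells trypsinized and counted by Coulter counter; IC50 from log concentration vs growth rate (% of control).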

[4] = system: DNA topoisomerase II (Bos taurus); assay: Activity of the topoisomerase II dependent DNA cleavage; Inactive
[5] = system: P388; assay: Median survival time per control mice with leukemia P388 at 25 mg/kg dose injected intraperitoneally; format: functional, Mus musculus; details: route intraperitoneal
How it was run: (§1)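 CD2F1 mice (six per group) implanted ip with 10⁶ P388 leukemia cells. Drug dissolved in 0.9% NaCl with a drop of Tween 80, given ip once daily on days 1 and 5. % T/C = median survival time treated/control × 100.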

[6] = system: DNA topoisomerase 1 (Bos taurus); assay: Unwinding of DNA observed in a reaction mixture containing PBR322 DNA dimer, calf thymus DNA topoisomerase I, and the drug; ++ = unwinding was observed at 25 ug/mL
[7] = system: DNA topoisomerase II (Bos taurus); assay: Activity of the topoisomerase II dependent DNA cleavage; Active
[8] = system: P388; assay: Median survival time per control mice with leukemia P388 at 400 mg/kg dose injected intraperitoneally; format: functional, Mus musculus; details: route intraperitoneal; how it was run: as §1
[9] = system: P388; assay: Median survival time per control mice with leukemia P388 at 50 mg/kg dose injected intraperitoneally; format: functional, Mus musculus; details: route intraperitoneal; how it was run: as §1
[10] = system: P388; assay: Median survival time per control mice with leukemia P388 at 12.5 mg/kg dose injected intraperitoneally; format: functional, Mus musculus; details: route intraperitoneal; how it was run: as §1
[11] = system: P388; assay: Median survival time per control mice with leukemia P388 at 200 mg/kg dose injected intraperitoneally; format: functional, Mus musculus; details: route intraperitoneal; how it was run: as §1
[12] = system: P388; assay: Median survival time per control mice with leukemia P388 at 100 mg/kg dose injected intraperitoneally; format: functional, Mus musculus; details: route intraperitoneal; how it was run: as §1
[13] = system: DNA topoisomerase 1 (Bos taurus); assay: Unwinding of DNA observed in a reaction mixture containing PBR322 DNA dimer, calf thymus DNA topoisomerase I, and the drug; + = unwinding was observed at 100 ug/mL
[14] = system: DNA topoisomerase II (Bos taurus); assay: Activity of the topoisomerase II dependent DNA cleavage; (-) = Inactive
[15] = system: P388; assay: Median survival time per control mice with leukemia P388 at 20 mg/kg dose injected intraperitoneally; format: functional, Mus musculus; details: route intraperitoneal; how it was run: as §1
[16] = system: P388; assay: Median survival time per control mice with leukemia P388 at 40 mg/kg dose injected intraperitoneally; format: functional, Mus musculus; details: route intraperitoneal; how it was run: as §1
[17] = system: P388; assay: Median survival time per control mice with leukemia P388 at 10 mg/kg dose injected intraperitoneally; format: functional, Mus musculus; details: route intraperitoneal; how it was run: as §1
[18] = Median survival time per control animal with colon 38 carcinoma cells at 35 mg/kg dose injected intraperitoneally on day 1,8,15,22; format: functional, Mus musculus; details: route intraperitoneal
How it was run: (§2)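 Colon 38 inoculated sc as a 1 × 1 × 1 mm³ fragment into B6D2F1 mice; drug dosed ip on days 1, 8, 15 and 22. Result expressed as % T/C of median survival time, treated versus control.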

[19] = system: M5076; assay: Median survival time per control animal with M5076 cells at 3.1 mg/kg dose injected intraperitoneally on day 1,5,9; format: functional, Mus musculus; details: route intraperitoneal
How it was run: (§3)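 B6D2F1 mice inoculated ip with 10⁶ M5076 fibrosarcoma cells; drug given ip on days 1, 5 and 9. Activity read as % T/C, ratio of median survival time of treated to control group.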

[20] = system: M5076; assay: Median survival time per control animal with M5076 cells at 12.5 mg/kg dose injected intraperitoneally on day 1,5,9; format: functional, Mus musculus; details: route intraperitoneal; how it was run: as §3
[21] = Median survival time per control animal with colon 38 carcinoma cells at 25 mg/kg dose injected intraperitoneally on day 1,8,15,22; format: functional, Mus musculus; details: route intraperitoneal; how it was run: as §2
[22] = system: M5076; assay: Median survival time per control animal with M5076 cells at 50 mg/kg dose injected intraperitoneally on day 1,5,9; format: functional, Mus musculus; details: route intraperitoneal; how it was run: as §3
[23] = system: B16; assay: Median survival time per control animal with B16 cells at 25 mg/kg dose injected intraperitoneally on day 1,5,8; format: functional, Mus musculus; details: route intraperitoneal
How it was run: (§4)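 Female-unspecified B6D2F1 mice inoculated ip with 0.5 mL of 10% homogenate (Hank's saline) of subcutaneous B16 melanoma. Drug given ip on days 1, 5 and 8. % T/C = median survival time of treated over control group.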

[24] = Median survival time per control animal with colon 38 carcinoma cells at 6.3 mg/kg dose injected intraperitoneally on day 1,8,15,22; format: functional, Mus musculus; details: route intraperitoneal; how it was run: as §2
[25] = system: M5076; assay: Median survival time per control animal with M5076 cells at 6.3 mg/kg dose injected intraperitoneally on day 1,5,9; format: functional, Mus musculus; details: route intraperitoneal; how it was run: as §3
[26] = Median survival time per control animal with colon 38 carcinoma cells at 12.5 mg/kg dose injected intraperitoneally on day 1,8,15,22; format: functional, Mus musculus; details: route intraperitoneal; how it was run: as §2
[27] = system: B16; assay: Median survival time per control animal with B16 cells at 12.5 mg/kg dose injected intraperitoneally on day 1,5,8; format: functional, Mus musculus; details: route intraperitoneal; how it was run: as §4
[28] = system: B16; assay: Median survival time per control animal with B16 cells at 6.3 mg/kg dose injected intraperitoneally on day 1,5,8; format: functional, Mus musculus; details: route intraperitoneal; how it was run: as §4
[29] = system: M5076; assay: Median survival time per control animal with M5076 cells at 25 mg/kg dose injected intraperitoneally on day 1,5,9; format: functional, Mus musculus; details: route intraperitoneal; how it was run: as §3

Fluoroscence [1]: 106%
Structure (SMILES): COc1cc(NS(C)(=O)=O)ccc1Nc1c2c(nc3ccccc13)CCSC2
T/C [2]: inactive
IC50 [3]: 46 mg/L (≈ 111 µM)

Fluoroscence [1]: 93.3%
Activity [4]: inactive
Structure (SMILES): COc1cc(NS(C)(=O)=O)ccc1Nc1c2c(nc3ccccc13)CCCC2
T/C [2]: inactive
IC50 [3]: 41 mg/L (≈ 103 µM)

Structure (SMILES): COc1cc(NS(C)(=O)=O)ccc1Nc1c2ccccc2nc2c1sc1ccccc12
T/C [5]: 170%
Unwinding [6]: unwinding was observed at 25 ug/mL
Fluoroscence [1]: 79.3%
Activity [7]: Active
T/C [8]: 252%
T/C [9]: 170%
T/C [10]: 138%
T/C [11]: 238%
IC50 [3]: < 0.3 mg/L
T/C [12]: 166%

Structure (SMILES): CN(C)CCCNc1c2c(nc3ccccc13)CCN(C)C2
T/C [2]: inactive
IC50 [3]: 14 mg/L (≈ 46.9 µM)

Fluoroscence [1]: 93.6%
Structure (SMILES): COc1cc(NS(C)(=O)=O)ccc1Nc1c2ccccc2nc2c3ccccc3n(C)c12
T/C [2]: inactive
IC50 [3]: 3.6 mg/L (≈ 8.06 µM)

Fluoroscence [1]: 82%
Structure (SMILES): CN(C)CCCNc1c2c(nc3ccccc13)CCCC2
T/C [2]: inactive
IC50 [3]: 1.3 mg/L (≈ 4.59 µM)

Structure (SMILES): COc1cc(NS(C)(=O)=O)ccc1Nc1c2ccccc2nc2c1oc1ccccc12
T/C [5]: 125%
Fluoroscence [1]: 81.4%
Activity [7]: Active
T/C [8]: 248%
Unwinding [13]: unwinding was observed at 100 ug/mL
T/C [9]: 159%
T/C [10]: 117%
T/C [11]: 168%
IC50 [3]: < 0.3 mg/L
T/C [12]: 138%

Structure (SMILES): CN(C)CCCNc1c2c(nc3ccccc13)-c1ccccc1C2
T/C [5]: 88%
Fluoroscence [1]: 5.45%
Activity [14]: inactive
T/C [9]: 101%
T/C [10]: 110%
IC50 [3]: < 0.3 mg/L

Structure (SMILES): COc1cc(NS(C)(=O)=O)ccc1Nc1c2ccccc2nc2ccccc12 [AMSACRINE]
T/C [15]: 198%
Fluoroscence [1]: 63.7%
T/C [16]: 223%
T/C [17]: 174%
IC50 [3]: < 0.3 mg/L

Structure (SMILES): COc1cc(NS(C)(=O)=O)ccc1Nc1c2c(nc3ccccc13)-c1ccccc1C2
T/C [18]: 150%
T/C [5]: 217%
Fluoroscence [1]: 67.6%
Activity [7]: Active
T/C [8]: 0%
T/C [19]: 193%
T/C [20]: 184%
T/C [9]: 240%
T/C [21]: 138%
T/C [10]: 166%
T/C [22]: 92%
T/C [23]: 211%
T/C [11]: 60%
IC50 [3]: < 0.3 mg/L
T/C [12]: 80%
T/C [24]: 111%
T/C [25]: 158%
T/C [26]: 133%
T/C [27]: 223%
T/C [28]: 184%
T/C [29]: 111%

Fluoroscence [1]: 95.3%
Activity [4]: inactive
Structure (SMILES): COc1cc(NS(C)(=O)=O)ccc1Nc1c2c(nc3ccccc13)-c1ccccc1C2C (centres undefined)
T/C [2]: inactive
IC50 [3]: 15 mg/L (≈ 33.7 µM)

Fluoroscence [1]: 104%
Structure (SMILES): COc1cc(NS(C)(=O)=O)ccc1Nc1c2c(nc3ccccc13)CCN(C)C2
T/C [2]: inactive
IC50 [3]: > 100 mg/L
